The sample as a whole holds a higher share of hits than the screen did.
L major viab: Leishmania major promastigote growth inhibition, primary screen. Leishmania major promastigotes, resazurin fluorescence viability. inhibition, % at 10 µM. actives 9% (n = 200,000); in the data active means inhibition above about 50%;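 further: promastigotes grown with compound for 44 hours at 28 °C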
MDM2 E3 inh: MDM2-luciferase reporter signal enhancers, primary screen, MDM2 E3 ligase inhibitor project, cell-based, luminescence, 1536-well; cell-based MDM2 ubiquitination luciferase reporter, 2 h; 0 = plate control, 100 = twice control, blank-subtracted; E3 ubiquitin-protein ligase Mdm2 (Homo sapiens), Q00987; actives 0.11% (n = 210,000); signal enhancement, % at 5 µM;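 active means signal enhancement of 30% or more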;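 further: luminescence tracks abundance of the self-degrading MDM2-luciferase fusion protein; higher signal means inhibition of MDM2 E3 ligase activity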
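System: stable MDM2–luciferase fusion reporter cells / Input: 2000 cells seeded into each well / Schedule: 4 h settle plus 2 h compound, 37 °C / Compound: single-point 5 µM / Buffer or medium: cells held in DMEM / Benchmarks: control and blank well means / Evaluation: percent signal gain over controls, blank-subtracted / Measured by: luciferase luminescence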
S1P4 antagonist: S1P4 receptor antagonists, primary screen, cell-based; S1P4-expressing cells, antagonist mode, reporter read-out; Sphingosine 1-phosphate receptor 4 (Homo sapiens), O95977; inhibition, % at 4.98 µM; AID 1510, 2009; actives 0.26% (n = 220,000); in the data active means inhibition above about 29%
S1P4 agonist: S1P4 receptor agonists, primary screen, cell-based; S1P4-expressing cell line, agonist reporter assay; actives 0.35% (n = 220,000); Sphingosine 1-phosphate receptor 4 (Homo sapiens), O95977; activation, % at 4.98 µM; in the data active means activation above about 11%
S1P3 antagonist: S1P3 receptor antagonists, primary screen, cell-based; Sphingosine 1-phosphate receptor 3 (Homo sapiens), Q99500; CHO S1P3 NFAT-BLA reporter, FRET fluorescence, antagonist mode; inhibition, % at 4.98 µM; actives 0.27% (n = 170,000);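 active means inhibition above the plate cutoff, the mean inhibition of test wells on that plate plus 3 SD, cut at about 28% in these data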;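 further: cells challenged with S1P at its EC80 of 0.8 µM; blue over green emission ratio from cleaved BLA substrate after 4 h stimulation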
S1P4 ag conf: S1P4 receptor agonists, retest, confirmation, cell-based, high throughput; shares compounds with S1P4 agonist; S1P4 agonist cell-based reporter assay; activation, % at 4.98 µM; actives 7% (n = 740); AID 1523, 2009; in the data active means activation above about 12%
S1P1 agonist: S1P1 receptor agonists, human, counter-screen for S1P4 agonist project, cell-based; S1P1 agonist cell-based assay, activation; AID 1563, 2009; shares compounds with S1P4 agonist; activation, % at 4.98 µM; actives 4% (n = 740); in the data active means activation above about 21%
Target sequence (P21453 whole entry, looked up): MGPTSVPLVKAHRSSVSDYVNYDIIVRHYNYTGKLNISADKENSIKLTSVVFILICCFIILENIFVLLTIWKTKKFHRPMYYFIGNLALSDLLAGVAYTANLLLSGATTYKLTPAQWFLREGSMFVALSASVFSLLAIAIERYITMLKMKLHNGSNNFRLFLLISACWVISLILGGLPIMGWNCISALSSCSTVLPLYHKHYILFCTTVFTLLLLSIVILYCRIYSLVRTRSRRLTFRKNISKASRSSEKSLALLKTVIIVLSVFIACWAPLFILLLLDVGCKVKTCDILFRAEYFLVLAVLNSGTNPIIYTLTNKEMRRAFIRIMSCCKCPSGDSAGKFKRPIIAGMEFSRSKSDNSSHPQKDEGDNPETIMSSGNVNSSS
Large screens that a line does not name were inactive (follow-up assays come after a bar, where shown).

Cc1ccc(C(=O)NCC(=O)Nc2ccccc2C(F)(F)F)cc1	none
O=C(O)c1ccc(N/N=C/c2ccc(-c3cccc(Cl)c3)o2)cc1	S1P4 agonist 13 (no result: L major viab) | S1P4 ag conf inactive | S1P1 agonist inactive
CN(C)c1ccc(/C=N/N=C/c2ccccc2O)cc1	none
CCNC(=S)NC1CC2CCCC(C1)N2Cc1ccco1 (configuration not stated)	none (no result: S1P3 antagonist)
COc1cccc(C2=NOC(C(=O)N3CCN(C(=O)c4ccco4)CC3)C2)c1 (configuration not stated)	S1P4 agonist 37 | S1P4 ag conf inactive | S1P1 agonist inactive
O=C(O)c1ccc(N/N=C/c2ccc(-c3ccc(Cl)cc3Cl)o2)cc1	S1P4 agonist 16 (no result: L major viab) | S1P4 ag conf inactive | S1P1 agonist 26
CCCCCCCCNc1nc(Cl)nc(NCCN2CCOCC2)n1	S1P4 agonist 17 | S1P4 ag conf inactive | S1P1 agonist inactive
CCCNC(=O)OC[C@H]1O[C@H](CCO/N=C/c2ccc(C(=O)N3[C@H](c4ccc(C)cc4)[C@@H](C)CC[C@H]3C(=O)OC)cc2)C=C[C@@H]1Oc1ccc(OC)cc1	none (no result: MDM2 E3 inh)
CCN(CC)C(=O)Cn1cc(C(=O)C(=O)NCc2ccco2)c2ccccc21	S1P4 agonist 13 | S1P4 ag conf inactive | S1P1 agonist inactive
CCOC(=O)c1c(NC(=O)COc2cccc3c2CCN(Cc2ccc(F)cc2)C3=O)sc2c1CCC2	none
CCOc1ccc(S(=O)(=O)NCc2ccccc2)cc1C(N)=O	S1P4 agonist 11 | S1P4 ag conf inactive | S1P1 agonist inactive
CC(C)N=C1NN=C(c2ccc(F)cc2)CS1	none
O=C(NCCCc1nc2ccccc2[nH]1)c1cccs1	none
CCCC(=O)Nc1ccc(-c2nc3cc(C)c(C)cc3o2)cc1	S1P4 agonist 13 | S1P4 ag conf inactive | S1P1 agonist inactive
O=C(O)CSc1nnc(-c2cccc(S(=O)(=O)N3CCOCC3)c2)n1-c1cccc(Cl)c1	S1P4 agonist 15 (no result: L major viab, MDM2 E3 inh) | S1P4 ag conf inactive | S1P1 agonist inactive
CCOC(=O)c1cc(-c2ccc(OC)cc2)n(CCC(=O)NCCN2CCC(C)CC2)c1C	none
COCCNC(=S)N1CCc2cc(OC)c(OC)cc2C1COc1cc(C)cc(C)c1 (configuration not stated)	S1P4 agonist 18 | S1P4 ag conf inactive | S1P1 agonist inactive
Clc1ccc(/C=C\c2nccc3c2[nH]c2ccccc23)cc1	S1P4 agonist 23 | S1P4 ag conf 25 | S1P1 agonist 84
COc1ccc(NS(=O)(=O)c2cccc(NC(=O)CCC(=O)c3cccs3)c2)cc1	none
Cc1cccc2sc(NC(=O)c3ccc(OCC4CCCO4)cc3)nc12 (configuration not stated)	none
COc1ccc(OC)c(C2C(C(=O)N(C)C)=C(C)Nc3nc4ccccc4n32)c1 (configuration not stated)	none
Cc1ccc(NC(=O)C2CCCN2C(=O)Oc2ccccc2)cc1 (configuration not stated)	S1P4 agonist 14 | S1P4 ag conf inactive | S1P1 agonist inactive
O=C1C(Cl)=C(NC2CCCCC2)C(=O)N1Cc1ccccc1	none
N#Cc1ccc(/C=C\c2nccc3c2[nH]c2ccccc23)cc1	S1P4 agonist 13 | S1P4 ag conf inactive | S1P1 agonist inactive
COc1ccc(C(C)=O)cc1CSc1nnnn1-c1ccc(O)cc1	none (no result: L major viab)
O=C(O)C1C2C=CC(C2)C1C(=O)NCc1ccccn1 (configuration not stated)	none (no result: S1P3 antagonist)
COc1ccc(-n2cc(CNCCc3cscn3)c(-c3ccccc3Cl)n2)cc1	S1P4 agonist 112 | S1P4 ag conf inactive | S1P1 agonist inactive
COCCn1c(=NC(=O)c2ccc3c(c2)OCCO3)sc2cc(S(N)(=O)=O)ccc21	S1P4 agonist 16 (no result: MDM2 E3 inh) | S1P4 ag conf inactive | S1P1 agonist inactive
Cc1cc(C2=NNC(=NC3CC3)SC2)c(C)n1-c1c(C)n(C)n(-c2ccccc2)c1=O	S1P4 agonist 15 | S1P4 ag conf inactive | S1P1 agonist inactive
COc1cc2c(cc1OC)/C(=C/c1ccc(Br)cc1)C(=O)OC2	S1P4 agonist 149 | S1P4 ag conf inactive | S1P1 agonist inactive
CCN1/C(=C2\SC(=S)N(Cc3ccccc3)C2=O)Sc2ccccc21	none
C=CCSc1nnc(CC(OC)OC)n1-c1ccccc1	none
COc1cc(/C=N/NC(=O)C(Cc2c[nH]c3ccccc23)NC(=O)OCC(C)C)cc([N+](=O)[O-])c1O (configuration not stated)	none
O=C(NCc1ccco1)NC1CCCCC1	none (no result: S1P3 antagonist)
Cc1cc(F)ccc1NCc1cc2c(cc1[N+](=O)[O-])OCO2	none (no result: S1P3 antagonist)
COc1ccccc1/C=C(/CC(=O)NCc1ccc(F)cc1)c1nc2ccccc2s1	S1P4 agonist 63 | S1P4 ag conf inactive | S1P1 agonist inactive
Cc1nn(Cc2ccccc2)c(C)c1NC(=O)Cn1nc([N+](=O)[O-])c(Cl)c1C	none (no result: S1P3 antagonist)
CCC(C)(C)n1nnnc1C(c1cccnc1)N1CCN(c2cccc(C(F)(F)F)c2)CC1 (configuration not stated)	L major viab 95, S1P4 agonist 15 (no result: S1P3 antagonist) | S1P4 ag conf inactive | S1P1 agonist inactive
C/C(CC(=O)Nc1ccc(Br)cc1)=N\NC(=O)Cc1csc(N)n1	S1P4 agonist 101 (no result: L major viab, MDM2 E3 inh) | S1P4 ag conf inactive | S1P1 agonist inactive
CCc1cc2c(=O)[nH]c(N3CCCC3)nc2s1	none
COc1cc(/C=N/Nc2nc(C)cc(=O)[nH]2)ccc1OC(=O)c1cccnc1	none
CCN(CC(=O)NC(C)C)C(=O)c1ccc(Cl)cc1	S1P4 agonist 18 | S1P4 ag conf inactive | S1P1 agonist inactive
CCOC(=O)c1nc(NCc2ccccc2F)c2ccccc2n1	none
CCN(CC)C(=O)c1ccc(N)cc1	none
O=C1CCC([N+](=O)[O-])C(c2ccc3c(c2)OCO3)N1 (configuration not stated)	S1P4 agonist 114 | S1P4 ag conf inactive | S1P1 agonist inactive
CC(C)(C)c1ccc(N2C(=O)CSC2c2cccnc2)cc1 (configuration not stated)	S1P4 agonist 99 (no result: L major viab) | S1P4 ag conf inactive | S1P1 agonist inactive
COc1ccc(C)cc1NC(=O)c1cnc2n(c1=O)CCS2	S1P4 agonist 17 | S1P4 ag conf inactive | S1P1 agonist inactive
CC(C)CNC(=O)c1cccc(NC(=O)CSc2ccc(Cl)cc2)c1	none
COc1cc(C(=O)NCC(=O)N/N=C/c2ccc(OC(=O)c3ccco3)cc2)cc(OC)c1OC	S1P4 agonist 21 | S1P4 ag conf inactive | S1P1 agonist inactive
